Laboratory results taken from ChEMBL document CHEMBL1914430, “Synthesis of some new 1,3,5-trisubstituted pyrazolines bearing benzene sulfonamide as anticancer and anti-inflammatory agents” (Bioorg Med Chem Lett, 2011).

Tests used:
Assay type in all cases: functional
SF-539 = assay: Anticancer activity against human SF539 cells after 48 hrs; conditions: SF-539, 48 h
Method in brief: (§1)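 NCI 60-line panel protocol with a 48 h incubation. Per line: GI50 = concentration giving 50% decrease in net cell growth; TGI = total growth inhibition; LC50 = net 50% loss of initial cells. When the level was not reached or was exceeded, the value is given as greater or less than the highest or lowest concentration tested.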

HOP-62 = assay: Anticancer activity against human HOP62 cells after 48 hrs; conditions: HOP-62, 48 h
Method in brief: (§2)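 NCI Drug Evaluation Branch 60-cell-line screen across leukemia, melanoma, lung, colon, CNS, ovarian, renal, prostate and breast panels. The incubation period is 48 h. Parameters are derived from dose–response data: GI50 is the concentration giving 50% decrease in net growth, TGI is total growth inhibition, and LC50 is net 50% loss of initial cells. Values beyond the tested range are reported as greater or less than the maximum or minimum concentration.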

HCC 2998 = assay: Anticancer activity against human HCC2998 cells after 48 hrs; conditions: HCC 2998, 48 h; method in brief: as §2
[1] = Anticancer activity against human Hs 578T cells after 48 hrs; method in brief: as §2
SW-620 = assay: Anticancer activity against human SW620 cells after 48 hrs; conditions: SW-620, 48 h; method in brief: as §1
HOP-92 = assay: Anticancer activity against human HOP92 cells after 48 hrs; conditions: HOP-92, 48 h; method in brief: as §2
DU-145 = assay: Anticancer activity against human DU145 cells after 48 hrs; conditions: DU-145, 48 h; method in brief: as §2
COLO 205 = assay: Anticancer activity against human COLO205 cells after 48 hrs; conditions: COLO 205, 48 h; method in brief: as §2
K562 = assay: Anticancer activity against human K562 cells after 48 hrs; conditions: K562, 48 h; method in brief: as §2
SF-295 = assay: Anticancer activity against human SF295 cells after 48 hrs; conditions: SF-295, 48 h; method in brief: as §1
OVCAR-4 = assay: Anticancer activity against human OVCAR4 cells after 48 hrs; conditions: OVCAR-4, 48 h; method in brief: as §1
MDA-MB-435 = assay: Anticancer activity against human MDA-MB-435 cells after 48 hrs; conditions: MDA-MB-435, 48 h; method in brief: as §2
SNB-19 = assay: Anticancer activity against human SNB19 cells after 48 hrs; conditions: SNB-19, 48 h; method in brief: as §1
ACHN = assay: Anticancer activity against human ACHN cells after 48 hrs; method in brief: as §2
RPMI-8226 = assay: Anticancer activity against human RPMI8226 cells after 48 hrs; conditions: RPMI-8226, 48 h; method in brief: as §1
PC-3 = assay: Anticancer activity against human PC3 cells after 48 hrs; conditions: PC-3, 48 h; method in brief: as §1
MOLT-4 = assay: Anticancer activity against human MOLT4 cells after 48 hrs; conditions: MOLT-4, 48 h; method in brief: as §1
UACC-62 = assay: Anticancer activity against human UACC62 cells after 48 hrs; conditions: UACC-62, 48 h
Method in brief: (§3)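 NCI ~60 human tumour cell line panel with a 48 h incubation. GI50 is the concentration giving a 50% fall in net growth, TGI gives total growth inhibition, and LC50 gives a net 50% loss of initial cells. An effect not reached or exceeded is reported as greater or less than the highest or lowest concentration tested.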

NCI/ADR-RES = assay: Anticancer activity against human NCI/ADR-RES cells after 48 hrs; method in brief: as §1
A498 = assay: Anticancer activity against human A498 cells after 48 hrs; conditions: A498, 48 h; method in brief: as §2
NCI-H23 = assay: Anticancer activity against human NCI-H23 cells after 48 hrs; conditions: NCI-H23, 48 h; method in brief: as §1
T47D = assay: Anticancer activity against human T47D cells after 48 hrs; method in brief: as §3
SK-MEL-5 = assay: Anticancer activity against human SK-MEL-5 cells after 48 hrs; conditions: SK-MEL-5, 48 h; method in brief: as §1
NCI-H322M = assay: Anticancer activity against human NCI-H322M cells after 48 hrs; method in brief: as §1
UO-31 = assay: Anticancer activity against human UO31 cells after 48 hrs; conditions: UO-31, 48 h, read-out: LC50 (the source's name); method in brief: as §3
OVCAR-8 = assay: Anticancer activity against human OVCAR8 cells after 48 hrs; conditions: OVCAR-8, 48 h; method in brief: as §1
NCI-H460 = assay: Anticancer activity against human NCI-H460 cells after 48 hrs; conditions: NCI-H460, 48 h; method in brief: as §1
RXF 393 = assay: Anticancer activity against human RXF393 cells after 48 hrs; conditions: RXF 393, 48 h; method in brief: as §1
SNB-75 = assay: Anticancer activity against human SNB75 cells after 48 hrs; conditions: SNB-75, 48 h; method in brief: as §1
786-0 = assay: Anticancer activity against human 786-0 cells after 48 hrs; conditions: 786-0, 48 h; method in brief: as §2
Malme-3M = assay: Anticancer activity against human MALME-3M cells after 48 hrs; method in brief: as §2
LOX IMVI = assay: Anticancer activity against human LOXIMVI cells after 48 hrs; method in brief: as §2
[2] = read-out: LC50 (the source's name)

Question: What does the source list for `Cc1cc(O)c(C2=NN(c3ccc(S(N)(=O)=O)cc3)C(c3ccccc3O)C2)cc1Cl` (centres undefined)?
Answer: GI50 (SF-539): 1.6 µM; LC50 (concentration causing net 50% loss of initial cells) (SF-539): 5.69 µM; TGI (SF-539): 3.02 µM; GI50 (HOP-62): 1.93 µM; LC50 (concentration for 50% net loss of initial cells) (HOP-62): 11.7 µM; TGI (HOP-62): 4.5 µM; GI50 (HCC 2998): 2.13 µM; LC50 (net 50% loss of initial cells) (HCC 2998): 8.74 µM; TGI (HCC 2998): 4.31 µM; GI50 [1]: 4.64 µM; TGI [1]: 22.5 µM; CC50 [1, 2]: > 100 µM; GI50 (SW-620): 1.76 µM; TGI (SW-620): 3.59 µM; CC50 (SW-620; [2]): 7.35 µM; GI50 (HOP-92): 1.46 µM; TGI (HOP-92): 6.51 µM; CC50 (HOP-92; [2]): 37.8 µM; GI50 (DU-145): 2.41 µM; LC50 (concentration causing net 50% loss of initial cells) (DU-145): 10.6 µM; TGI (DU-145): 4.95 µM; GI50 (COLO 205): 1.95 µM; LC50 (concentration giving net 50% loss of initial cells) (COLO 205): 6.43 µM; TGI (COLO 205): 3.54 µM; GI50 (K562): 2.56 µM; LC50 (concentration killing 50% of initial cells) (K562): > 100 µM; TGI (K562): 14.6 µM; GI50 (SF-295): 1.66 µM; LC50 (concentration giving net 50% loss of initial cells) (SF-295): 8.09 µM; TGI (SF-295): 3.67 µM; GI50 (OVCAR-4): 3.9 µM; LC50 (OVCAR-4): 51.8 µM; TGI (OVCAR-4): 16 µM; GI50 (MDA-MB-435): 2.04 µM; TGI (MDA-MB-435): 4.49 µM; CC50 (MDA-MB-435; [2]): 9.88 µM; GI50 (SNB-19): 4.33 µM; TGI (SNB-19): 15.2 µM; CC50 (SNB-19; [2]): 39.8 µM; GI50 (ACHN): 3.13 µM; TGI (ACHN): 11.2 µM; CC50 (ACHN; [2]): 33.4 µM; GI50 (RPMI-8226): 2.39 µM; LC50 (concentration for net 50% loss of initial cells) (RPMI-8226): > 100 µM; TGI (RPMI-8226): 15 µM; GI50 (PC-3): 1.33 µM; TGI (PC-3): 3.52 µM; CC50 (PC-3; [2]): 9.33 µM; GI50 (MOLT-4): 4.74 µM; LC50 (MOLT-4): > 100 µM; TGI (MOLT-4): 34.4 µM; GI50 (UACC-62): 3.54 µM; LC50 (UACC-62): 40.8 µM; TGI (UACC-62): 15.5 µM; GI50 (NCI/ADR-RES): 3.61 µM; TGI (NCI/ADR-RES): 14.1 µM; CC50 (NCI/ADR-RES; [2]): 54.1 µM; GI50 (A498): 2.79 µM; TGI (A498): 14.5 µM; CC50 (A498; [2]): 46.9 µM; GI50 (NCI-H23): 2.09 µM; LC50 (concentration killing 50% of initial cells) (NCI-H23): 16 µM; TGI (NCI-H23): 5.03 µM; GI50 (T47D): 3.18 µM; TGI (T47D): 14.6 µM; CC50 (T47D; [2]): 64.9 µM; GI50 (SK-MEL-5): 5.69 µM; LC50 (SK-MEL-5): 42.7 µM; TGI (SK-MEL-5): 18.2 µM; GI50 (NCI-H322M): 2.5 µM; LC50 (net 50% loss of initial cells) (NCI-H322M): 26 µM; TGI (NCI-H322M): 7.24 µM; CC50 (UO-31): 38.5 µM; GI50 (OVCAR-8): 3.89 µM; TGI (OVCAR-8): 16.5 µM; CC50 (OVCAR-8; [2]): 91.8 µM; GI50 (NCI-H460): 2.06 µM; LC50 (50% lethal concentration) (NCI-H460): 9.4 µM; TGI (NCI-H460): 4.48 µM; GI50 (RXF 393): 3.65 µM; LC50 (RXF 393): 64.8 µM; TGI (RXF 393): 13 µM; GI50 (SNB-75): 1.79 µM; TGI (SNB-75): 13.6 µM; CC50 (SNB-75; [2]): 37.1 µM; GI50 (786-0): 2.23 µM; TGI (786-0): 4.21 µM; CC50 (786-0; [2]): 7.94 µM; GI50 (Malme-3M): 2.72 µM; TGI (Malme-3M): 7.34 µM; CC50 (Malme-3M; [2]): 59.2 µM; GI50 (LOX IMVI): 1.73 µM; TGI (LOX IMVI): 3.19 µM; CC50 (LOX IMVI; [2]): 5.87 µM
